# Measured values from ChEMBL document CHEMBL2401693, “Chromatographic separation of piracetam and its metabolite in a mixture of microsomal preparations, followed by an MS/MS analysis” (Eur J Med Chem, 2013).
# Key:
# Liver microsomes [1] = assay: Drug metabolism in human liver microsomes assessed as Metabolite M1 formation after 10 mins by UPLC-MS/MS analysis; assay type: ADME, Microsome
# Outline: (§1)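 Pooled human liver microsomes (30 donors), 0.5 mg protein/ml, in 50 mM Tris-HCl pH 7.4 with 5 mM MgCl2 and 50 mM piracetam (final 500 µL), triplicate tubes, 37 °C with shaking. After 10-min preincubation, reaction started with 2 mM NADPH. Stopped with cold ethyl acetate at the stated time, then centrifuged, reconstituted in mobile phase and analysed by UPLC-MS/MS.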
# Liver microsomes [2] = assay: Drug metabolism in human liver microsomes assessed as Metabolite M1 formation after 40 mins by UPLC-MS/MS analysis; assay type: ADME, Microsome; outline: as §1
# Liver microsomes [3] = assay: Drug metabolism in human liver microsomes assessed as Metabolite M1 formation after 20 mins by UPLC-MS/MS analysis; assay type: ADME, Microsome; outline: as §1
# Liver microsomes [4] = assay: Metabolic stability in human liver microsomes assessed as retention time by UPLC-MS/MS analysis; assay type: ADME, Microsome
# Outline: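 UPLC on BEH column (1.7 µm) at 30 °C, isocratic acetonitrile/10 mM ammonium acetate pH 5.0 (15:85), 0.3 ml/min, 5 µL injection, PDA 209 nm with Q-TOF ESI positive mode.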
# Liver microsomes [5] = assay: Drug metabolism in human liver microsomes assessed as Metabolite M1 formation after 30 mins by UPLC-MS/MS analysis; assay type: ADME, Microsome; details: 0.5 h; outline: as §1
# Liver microsomes [6] = assay: Drug metabolism in human liver microsomes assessed as Metabolite M1 formation after 50 mins by UPLC-MS/MS analysis; assay type: ADME, Microsome; outline: as §1
# Plasma [7] = assay: Stability in rat plasma assessed as metabolite M1 at 180 ng/ml after 30 days at -20 degC; assay type: ADME, cell-free; details: 720 h
# Outline: (§2)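 M1 spiked into drug-free rat plasma at QC low and high levels, six replicates per level; extracted with ethyl acetate, UPLC-MS/MS. Conditions: bench top room temperature, frozen storage, three freeze–thaw cycles (frozen ≥12 h each), processed samples in autosampler. Stable if accuracy and precision within 15%; reported as % nominal and RSD.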
# Liver microsomes [8] = assay: Metabolic stability in human liver microsomes assessed as compound remaining after 10 mins by UPLC-MS/MS analysis; assay type: ADME, Microsome
# Rattus norvegicus [9] = assay: Cmax in Wistar rat assessed as Metabolite M1 at 50 mg/kg, po; assay type: ADME, organism-based; design: dose 50 mg/kg, route oral; details: in vivo
# Liver microsomes [10] = assay: Metabolic stability in human liver microsomes assessed as compound remaining after 30 mins by UPLC-MS/MS analysis; assay type: ADME, Microsome; details: 0.5 h
# Rattus norvegicus [11] = assay: Apparent elimination half life in Wistar rat assessed as Metabolite M1 at 50 mg/kg, po; assay type: ADME, organism-based; design: dose 50 mg/kg, route oral; details: in vivo
# Plasma [12] = assay: Stability in rat plasma assessed as Metabolite M1at 20 ng/ml during three freeze-thaw cycles; assay type: ADME, cell-free; outline: as §2
# Plasma [13] = assay: Stability in rat plasma assessed as Metabolite M1at 20 ng/ml after 24 hrs by autosampler analysis; assay type: ADME, cell-free; outline: as §2
# Plasma [14] = assay: Stability in rat plasma assessed as metabolite M1 at 180 ng/ml after 10 days at -80 degC; assay type: ADME, cell-free; details: 240 h; outline: as §2
# Plasma [15] = assay: Stability in rat plasma assessed as metabolite M1 at 180 ng/ml after 24 hrs by autosampler analysis; assay type: ADME, cell-free; outline: as §2
# Plasma [16] = assay: Stability in rat plasma assessed as Metabolite M1at 20 ng/ml after 2 hrs at room temperature; assay type: ADME, cell-free; outline: as §2
# Plasma [17] = assay: Stability in rat plasma assessed as metabolite M1 at 180 ng/ml after 2 hrs at room temperature; assay type: ADME, cell-free; outline: as §2
# Liver microsomes [18] = assay: Metabolic stability in human liver microsomes assessed as compound remaining after 50 mins by UPLC-MS/MS analysis; assay type: ADME, Microsome
# Liver microsomes [19] = assay: Metabolic stability in human liver microsomes assessed as compound remaining after 20 mins by UPLC-MS/MS analysis; assay type: ADME, Microsome
# Rattus norvegicus [20] = assay: Clearance in Wistar rat assessed as Metabolite M1 at 50 mg/kg, po; assay type: ADME, organism-based; design: dose 50 mg/kg, route oral; details: in vivo
# Rattus norvegicus [21] = assay: AUC (0 to infinity) in Wistar rat assessed as Metabolite M1 at 50 mg/kg, po; assay type: ADME, organism-based, Plasma; design: dose 50 mg/kg, route oral, time infinity; details: in vivo
# Rattus norvegicus [22] = assay: AUC (0 to t) in Wistar rat assessed as Metabolite M1 at 50 mg/kg, po; assay type: ADME, organism-based, Plasma; design: dose 50 mg/kg, route oral; details: in vivo
# Plasma [23] = assay: Stability in rat plasma assessed as Metabolite M1at 20 ng/ml after 30 days at -20 degC; assay type: ADME, cell-free; details: 720 h; outline: as §2
# Liver microsomes [24] = assay: Metabolic stability in human liver microsomes assessed as compound remaining after 40 mins by UPLC-MS/MS analysis; assay type: ADME, Microsome
# Rattus norvegicus [25] = assay: Tmax in Wistar rat assessed as Metabolite M1 at 50 mg/kg, po; assay type: ADME, organism-based; design: dose 50 mg/kg, route oral; details: in vivo
# Plasma [26] = assay: Stability in rat plasma assessed as metabolite M1 at 180 ng/ml during three freeze-thaw cycles; assay type: ADME, cell-free; outline: as §2
# Rattus norvegicus [27] = assay: […] in Wistar rat assessed as Metabolite M1 at 50 mg/kg, po; assay type: ADME, organism-based; design: dose 50 mg/kg, route oral; details: in vivo
# Plasma [28] = assay: Stability in rat plasma assessed as Metabolite M1at 20 ng/ml after 10 days at -80 degC; assay type: ADME, cell-free; details: 240 h; outline: as §2
compound,measurement,setting,value
O=C(O)CN1CCCC1=O,Drug metabolism,Liver microsomes [1],2.42 µM
same,Drug metabolism,Liver microsomes [2],9.23 µM
same,Drug metabolism,Liver microsomes [3],4.79 µM
same,Retention_time,Liver microsomes [4],2.042 min
same,Drug metabolism,Liver microsomes [5],6.45 µM
same,Drug metabolism,Liver microsomes [6],13.89 µM
NC(=O)CN1CCCC1=O [PIRACETAM],Drug metabolism,Plasma [7],179.123 ng/mL
same,Stability,Liver microsomes [8],47.56 µM
same,Cmax,Rattus norvegicus [9],155.39 ng/mL
same,Stability,Liver microsomes [10],43.78 µM
same,betat1/2(app),Rattus norvegicus [11],3.652 h
same,Drug metabolism,Plasma [12],18.88 ng/mL
same,Drug metabolism,Plasma [13],19.043 ng/mL
same,Drug metabolism,Plasma [14],179.13 ng/mL
same,Drug metabolism,Plasma [15],178.753 ng/mL
same,Drug metabolism,Plasma [16],19.347 ng/mL
same,Drug metabolism,Plasma [17],178.883 ng/mL
same,Stability,Liver microsomes [18],36.22 µM
same,Stability,Liver microsomes [19],45.66 µM
same,CL,Rattus norvegicus [20],887.3 mL/min/kg
same,Retention_time,Liver microsomes [4],2.726 min
same,AUC,Rattus norvegicus [21],939.178 µg·h/mL
same,AUCt,Rattus norvegicus [22],928.445 µg·h/mL
same,Drug metabolism,Plasma [23],18.787 ng/mL
same,Stability,Liver microsomes [24],40.56 µM
same,Tmax,Rattus norvegicus [25],1 h
same,Drug metabolism,Plasma [26],178.42 ng/mL
same,MRT,Rattus norvegicus [27],5.542 h
same,Drug metabolism,Plasma [28],18.853 ng/mL
